As usually defined, the IC50 is the concentration needed to halve the response being measured.

The record followed here is ChEMBL document CHEMBL1140334, “Synthesis and structure-activity relationships of pyrazine-pyridine biheteroaryls as novel, potent, and selective vascular endothelial growth factor receptor-2 inhibitors” (J Med Chem, 2005).

In one assay the test system is MRC5. Put plainly: Concentration required to inhibit proliferation of human MRC5 fibroblast cell growth.
For a further assay, the target named is Insulin receptor (Homo sapiens, UniProt P06213). Put plainly: Inhibition of insulin Receptor kinase. In outline: (§1)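 Radiometric kinase assay. Conditions varied slightly per kinase. Stopped with PBS/100 mM EDTA, read by scintillation counting. IC50 by linear regression of % inhibition, mean of at least two determinations.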
Sequence of Insulin receptor (P06213 28-758 limits assumed): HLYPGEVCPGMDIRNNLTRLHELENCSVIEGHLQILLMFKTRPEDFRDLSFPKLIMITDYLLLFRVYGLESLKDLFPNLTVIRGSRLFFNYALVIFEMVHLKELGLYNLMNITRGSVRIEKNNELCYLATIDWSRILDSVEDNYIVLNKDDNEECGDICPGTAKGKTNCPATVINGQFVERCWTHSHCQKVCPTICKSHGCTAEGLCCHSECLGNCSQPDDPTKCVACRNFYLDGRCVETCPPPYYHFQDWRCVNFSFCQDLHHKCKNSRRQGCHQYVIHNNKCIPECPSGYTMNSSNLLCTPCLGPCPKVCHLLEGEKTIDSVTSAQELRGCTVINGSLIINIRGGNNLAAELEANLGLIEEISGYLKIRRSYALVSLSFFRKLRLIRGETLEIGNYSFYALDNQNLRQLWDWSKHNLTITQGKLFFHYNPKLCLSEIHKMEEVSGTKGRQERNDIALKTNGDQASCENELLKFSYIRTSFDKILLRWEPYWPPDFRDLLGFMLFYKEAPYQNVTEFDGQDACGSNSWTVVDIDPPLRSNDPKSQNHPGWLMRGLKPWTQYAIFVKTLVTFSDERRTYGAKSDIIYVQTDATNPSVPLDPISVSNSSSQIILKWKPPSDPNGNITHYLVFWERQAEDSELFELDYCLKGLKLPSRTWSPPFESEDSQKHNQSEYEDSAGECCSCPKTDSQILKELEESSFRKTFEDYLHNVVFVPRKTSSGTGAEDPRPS
Sequence of Insulin receptor (P06213 763-1382 limits assumed): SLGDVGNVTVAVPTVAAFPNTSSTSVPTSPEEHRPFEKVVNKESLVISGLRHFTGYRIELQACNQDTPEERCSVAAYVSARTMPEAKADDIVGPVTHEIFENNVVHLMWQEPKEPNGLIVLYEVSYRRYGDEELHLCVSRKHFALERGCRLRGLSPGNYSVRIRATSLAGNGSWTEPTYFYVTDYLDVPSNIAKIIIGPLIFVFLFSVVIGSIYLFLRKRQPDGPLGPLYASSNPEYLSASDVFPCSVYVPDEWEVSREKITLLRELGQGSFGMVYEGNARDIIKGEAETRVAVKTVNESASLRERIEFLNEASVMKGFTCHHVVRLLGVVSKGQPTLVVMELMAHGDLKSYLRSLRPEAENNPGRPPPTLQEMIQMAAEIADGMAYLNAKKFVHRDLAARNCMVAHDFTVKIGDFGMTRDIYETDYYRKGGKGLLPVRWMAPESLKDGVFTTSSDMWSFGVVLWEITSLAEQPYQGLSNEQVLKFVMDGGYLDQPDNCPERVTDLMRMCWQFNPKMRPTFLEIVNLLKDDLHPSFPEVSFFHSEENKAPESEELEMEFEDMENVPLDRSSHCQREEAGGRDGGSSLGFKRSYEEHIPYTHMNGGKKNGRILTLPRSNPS
Assay [1] in a line: Inhibition of protein kinase A. In outline:
as §1

In the next assay the target is Casein kinase I. Put plainly: Inhibition of casein kinase 1. It counts as protein assay.
Another assay deals with Casein kinase II (Homo sapiens, UniProt P19784+P67870+P68400). Description: Inhibition of casein kinase 2. It counts as protein-complex assay. In outline: as §1
Sequence of Casein kinase II (P67870 whole entry): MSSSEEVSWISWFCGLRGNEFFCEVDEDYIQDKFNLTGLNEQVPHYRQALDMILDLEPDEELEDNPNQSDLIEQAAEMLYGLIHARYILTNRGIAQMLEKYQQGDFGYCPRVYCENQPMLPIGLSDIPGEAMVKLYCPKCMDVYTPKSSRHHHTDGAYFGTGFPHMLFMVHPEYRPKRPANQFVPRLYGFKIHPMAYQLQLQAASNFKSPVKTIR
Sequence of Casein kinase II (P68400 whole entry): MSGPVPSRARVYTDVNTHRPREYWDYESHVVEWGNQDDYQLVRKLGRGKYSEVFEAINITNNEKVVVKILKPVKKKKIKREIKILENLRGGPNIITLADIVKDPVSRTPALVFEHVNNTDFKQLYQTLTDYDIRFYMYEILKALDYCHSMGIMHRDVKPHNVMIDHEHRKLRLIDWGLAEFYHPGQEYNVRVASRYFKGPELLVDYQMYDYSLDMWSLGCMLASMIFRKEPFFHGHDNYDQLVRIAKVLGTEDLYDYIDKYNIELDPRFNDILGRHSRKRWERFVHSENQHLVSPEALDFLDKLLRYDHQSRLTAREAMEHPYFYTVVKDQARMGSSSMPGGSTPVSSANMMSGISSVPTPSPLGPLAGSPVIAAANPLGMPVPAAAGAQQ
Sequence of Casein kinase II (P19784 whole entry): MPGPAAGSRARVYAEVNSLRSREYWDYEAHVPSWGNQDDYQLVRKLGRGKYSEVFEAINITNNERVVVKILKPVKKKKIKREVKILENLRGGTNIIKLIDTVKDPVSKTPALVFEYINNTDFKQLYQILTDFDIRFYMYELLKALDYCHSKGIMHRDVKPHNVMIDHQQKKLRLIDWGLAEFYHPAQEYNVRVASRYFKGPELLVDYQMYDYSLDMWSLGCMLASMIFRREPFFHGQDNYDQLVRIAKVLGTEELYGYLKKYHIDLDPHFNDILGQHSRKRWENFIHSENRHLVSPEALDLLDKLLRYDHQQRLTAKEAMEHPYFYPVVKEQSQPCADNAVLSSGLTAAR
In assay [2] the target is T1, Vascular endothelial growth factor receptor 2 (Homo sapiens, UniProt P35968). Put plainly: Inhibition of vascular endothelial growth factor receptor 2. In outline: as §1
T1 sequence (P35968 whole entry): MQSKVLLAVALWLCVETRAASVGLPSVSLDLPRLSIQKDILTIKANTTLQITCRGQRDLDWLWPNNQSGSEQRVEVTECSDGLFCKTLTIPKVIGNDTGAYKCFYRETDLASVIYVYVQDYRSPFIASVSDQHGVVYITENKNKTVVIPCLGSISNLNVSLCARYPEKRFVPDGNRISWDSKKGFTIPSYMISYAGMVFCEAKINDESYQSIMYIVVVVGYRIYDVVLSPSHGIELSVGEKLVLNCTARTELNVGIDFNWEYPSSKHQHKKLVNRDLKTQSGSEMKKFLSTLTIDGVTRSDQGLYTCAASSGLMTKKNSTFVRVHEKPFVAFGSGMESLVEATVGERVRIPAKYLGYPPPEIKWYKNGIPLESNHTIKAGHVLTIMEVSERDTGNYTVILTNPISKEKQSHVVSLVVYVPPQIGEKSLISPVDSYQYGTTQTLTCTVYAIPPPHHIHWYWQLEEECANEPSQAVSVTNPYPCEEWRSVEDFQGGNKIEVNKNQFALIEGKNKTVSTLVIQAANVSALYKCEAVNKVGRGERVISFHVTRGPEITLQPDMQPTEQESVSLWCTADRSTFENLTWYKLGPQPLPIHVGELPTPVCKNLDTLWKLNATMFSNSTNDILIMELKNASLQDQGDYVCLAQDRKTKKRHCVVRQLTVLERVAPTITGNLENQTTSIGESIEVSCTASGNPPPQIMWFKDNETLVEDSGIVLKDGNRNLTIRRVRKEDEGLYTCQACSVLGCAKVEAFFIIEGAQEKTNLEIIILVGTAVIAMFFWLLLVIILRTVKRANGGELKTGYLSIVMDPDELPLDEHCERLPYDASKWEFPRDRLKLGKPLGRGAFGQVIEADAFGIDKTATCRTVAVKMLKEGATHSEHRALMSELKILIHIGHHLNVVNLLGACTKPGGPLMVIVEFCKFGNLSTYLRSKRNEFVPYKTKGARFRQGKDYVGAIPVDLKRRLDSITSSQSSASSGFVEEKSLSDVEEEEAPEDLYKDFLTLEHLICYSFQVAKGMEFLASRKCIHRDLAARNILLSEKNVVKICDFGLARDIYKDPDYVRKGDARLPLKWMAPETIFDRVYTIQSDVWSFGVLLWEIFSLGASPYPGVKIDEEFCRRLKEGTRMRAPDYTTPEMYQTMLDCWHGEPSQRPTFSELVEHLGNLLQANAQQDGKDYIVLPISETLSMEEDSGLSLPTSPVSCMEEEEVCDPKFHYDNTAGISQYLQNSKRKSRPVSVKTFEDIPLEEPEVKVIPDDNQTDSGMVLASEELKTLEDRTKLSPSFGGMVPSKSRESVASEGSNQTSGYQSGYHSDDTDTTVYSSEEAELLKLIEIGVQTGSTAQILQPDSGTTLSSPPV
Assay [3] is described as follows: Inhibition of platelet-derived growth factor receptor. In outline: as §1
Assay [4] has as its target T1, Vascular endothelial growth factor receptor 2. Description: Inhibitory concentration (experimental) against vascular endothelial growth factor receptor 2. In outline:
as §1

For assay [5], the target named is Glycogen synthase kinase-3 (Homo sapiens, UniProt P49840+P49841). Put plainly: Inhibition of glycogen synthase kinase-3. It counts as protein assay. In outline: as §1
Assay [6] addresses Mitogen-activated protein kinase 1 (Homo sapiens, UniProt P28482). Put plainly: Inhibition of mitogen-activated protein kinase. In outline: as §1
A further assay concerns HASMC. Description: Concentration required to inhibit proliferation of HASMC. As to conditions: Homo sapiens.
Assay [7] has as its system HUVEC. Description: Concentration required to inhibit proliferation of HUVEC. The note with it: Homo sapiens.
The test system of assay [8] is A-375. Description: Concentration required to inhibit proliferation of A375 human amelanotic melanoma cell growth.
The subject of the next assay is HCT-116. Put plainly: Concentration required to inhibit proliferation of human HCT116 colon cancer cell growth.
Another assay has as its system HeLa. Description: Concentration required to inhibit proliferation of HeLa cell growth. The note with it: Homo sapiens.
The test system of assay [9] is HUVEC. Description: Concentration inhibiting VEGF stimulated (2 ng/well) HUVE cell proliferation. As to conditions: Homo sapiens.
A short description of assay [10]: Inhibition of protein kinase C gamma. In outline:
as §1

For assay [11], the target named is Cyclin-dependent kinase 4/cyclin D1 (Homo sapiens, UniProt P11802). Description: Inhibition of cyclin dependent kinase 4-cyclinD1. It counts as protein-complex assay. In outline: as §1
Assay [12] concerns A-375. Description: The antitumor activity shown by the compound against A375 human melanoma xenografts growing in nude mice (10 mg/kg, i.p.) in terms of mean day of survival. It counts as functional, Mus musculus. In outline:
(§2)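 Female nude mice carried subcutaneous flank implants of 1 mm3 A375 fragments and were pair-matched on day 1 at tumors of 62-126 mg. Dosing was i.p. once daily for 30 days, in 1.5% Pluronic F108 vehicle; the study ended at day 60. Tumor weight was taken as (w2l)/2. Mice were euthanized at 2.0 g, and MDS was derived from calculated time to endpoint.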

Assay [13] relates to A-375. Put plainly: The antitumor activity shown by the compound against A375 human melanoma xenografts growing in nude mice (75 mg/kg, i.p.) in terms of mean day of survival. It counts as functional, Mus musculus. In outline:
as §2
In general terms: Xenograft models place foreign cells or tissue in a host animal.

The next assay deals with CaM kinase II (Homo sapiens, UniProt Q13557+Q13555+Q13554+Q9UQM7). Description: Inhibition of calcium/calmodulin-dependent protein kinase type II. It counts as protein assay.
Assay [14] concerns the target Protein kinase C beta type (Homo sapiens, UniProt P05771). Put plainly: Inhibition of protein kinase C beta activity. In outline:
as §1

The nature of assay [15]: Inhibition of cyclin-dependent kinase 1 activity. In outline:
as §1

SMILES strings stand for the structures.

Sequence of Mitogen-activated protein kinase 1 (P28482 whole entry): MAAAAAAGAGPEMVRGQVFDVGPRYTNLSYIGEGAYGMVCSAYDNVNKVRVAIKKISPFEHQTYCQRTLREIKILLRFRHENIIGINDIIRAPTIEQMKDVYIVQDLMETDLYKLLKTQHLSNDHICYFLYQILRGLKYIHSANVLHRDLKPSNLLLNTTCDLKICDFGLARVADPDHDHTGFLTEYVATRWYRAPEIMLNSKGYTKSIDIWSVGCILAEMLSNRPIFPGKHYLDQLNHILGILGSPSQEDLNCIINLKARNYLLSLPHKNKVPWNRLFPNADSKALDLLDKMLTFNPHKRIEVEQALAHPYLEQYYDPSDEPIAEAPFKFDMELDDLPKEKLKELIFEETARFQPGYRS
Sequence of Protein kinase C beta type (P05771 whole entry): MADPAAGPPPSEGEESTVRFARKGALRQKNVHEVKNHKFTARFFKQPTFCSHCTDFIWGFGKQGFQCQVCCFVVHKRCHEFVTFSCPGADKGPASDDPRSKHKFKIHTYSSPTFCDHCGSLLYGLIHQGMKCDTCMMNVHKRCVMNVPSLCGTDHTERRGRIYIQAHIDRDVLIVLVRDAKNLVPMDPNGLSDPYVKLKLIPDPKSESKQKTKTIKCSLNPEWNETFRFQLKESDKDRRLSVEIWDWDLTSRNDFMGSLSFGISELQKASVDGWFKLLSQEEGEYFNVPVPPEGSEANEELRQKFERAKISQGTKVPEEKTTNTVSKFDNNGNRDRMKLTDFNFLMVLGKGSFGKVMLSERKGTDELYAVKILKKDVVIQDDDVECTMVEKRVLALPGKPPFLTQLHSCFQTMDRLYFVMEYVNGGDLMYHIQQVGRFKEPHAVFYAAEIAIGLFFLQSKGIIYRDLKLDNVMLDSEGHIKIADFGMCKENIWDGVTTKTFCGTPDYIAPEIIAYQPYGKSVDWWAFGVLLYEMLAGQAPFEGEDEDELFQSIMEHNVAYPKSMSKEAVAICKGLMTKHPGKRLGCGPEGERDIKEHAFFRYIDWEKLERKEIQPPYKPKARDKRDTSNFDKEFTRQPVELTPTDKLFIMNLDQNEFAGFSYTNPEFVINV

In the case of `Clc1cccc(Nc2cncc(-c3cncc(NCCCc4cccnc4)c3)n2)c1`, the IC50 in the assay on MRC5 is 3.38 µM; on Insulin receptor, greater than 10 µM; in assay [1], greater than 10 µM; against Casein kinase I, greater than 10 µM; against Casein kinase II it was greater than 10 µM; in [2], 0.076 µM. The IC50 in [3] was 0.876 µM; in [4] it was 0.0759 µM; in [5], 0.318 µM; in assay [6], greater than 10 µM; in the assay with HASMC it was 6.15 µM; in the assay on HUVEC [7], 1.67 µM. The IC50 stood at 2.96 µM with A-375 [8], 5.05 µM in the assay with HCT-116, 3.06 µM in the assay on HeLa and 0.086 µM in the assay with HUVEC [9].
Regarding `CN(C)CCNc1cncc(-c2cncc(Nc3cccc(Cl)c3)n2)c1`, the IC50 in the assay with MRC5 was 2.91 µM; in assay [10], 3.96 µM; at Insulin receptor, greater than 10 µM; in assay [1], greater than 10 µM; in assay [11] it was greater than 10 µM; against Casein kinase I it was greater than 10 µM. The IC50 on Casein kinase II is greater than 10 µM; in assay [2] it was 0.105 µM; in assay [3], greater than 10 µM; in assay [4], 0.105 µM; in [5] it was greater than 10 µM; on CaM kinase II it was greater than 10 µM. The IC50 in [6] was greater than 10 µM; in the assay on HASMC, 2.77 µM; in the assay on HUVEC [7], 0.877 µM; in the assay with A-375 [8], 3.72 µM; in the assay with HCT-116 it was 8.58 µM; with HeLa, greater than 10 µM. Besides, the IC50 in the assay with HUVEC [9] is 0.059 µM; in assay [14], greater than 10 µM; in assay [15], greater than 10 µM. Moreover, the MDS in the assay on A-375 [12] is recorded as 22.4; in the assay with A-375 [13], 28.9.
